Reference: ChEMBL document CHEMBL1140235, “Novel 4-(4-aryl)cyclohexyl-1-(2-pyridyl)piperazines as Delta(8)-Delta(7) sterol isomerase (emopamil binding protein) selective ligands with antiproliferative activity” (J Med Chem, 2008)

How the values were obtained:
[1] = molecular target: T1, 3-beta-hydroxysteroid-Delta(8),Delta(7)-isomerase (Cavia porcellus, UniProt Q60490); experiment: Displacement of [3H](-)-(S)-emopamil from EBP in guinea pig liver membrane; format: cell membranes
T1 sequence (Q60490 whole entry): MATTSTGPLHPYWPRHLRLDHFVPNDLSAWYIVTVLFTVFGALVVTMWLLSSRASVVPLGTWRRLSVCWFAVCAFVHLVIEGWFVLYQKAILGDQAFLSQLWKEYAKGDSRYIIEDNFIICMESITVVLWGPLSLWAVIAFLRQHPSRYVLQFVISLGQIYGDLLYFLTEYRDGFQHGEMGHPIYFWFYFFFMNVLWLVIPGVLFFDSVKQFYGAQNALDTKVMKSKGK
Procedure, shortened: (§1)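 Radioligand displacement run by previously published methods, EBP per Moebius and σ1/σ2 per Matsumoto. Tissues from male Dunkin guinea pigs and Wistar Hannover rats (250–300 g). IC50 from six to nine drug concentrations in two or three experiments, samples in duplicate.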

[2] = molecular target: Sigma non-opioid intracellular receptor 1 (Cavia porcellus, UniProt Q60492); experiment: Displacement of [3H](+)-pentazocine from sigma 1 receptor in guinea pig brain membrane without cerebellum; format: cell membranes; procedure, shortened: as §1
Sequence of Sigma non-opioid intracellular receptor 1 (Q60492 whole entry): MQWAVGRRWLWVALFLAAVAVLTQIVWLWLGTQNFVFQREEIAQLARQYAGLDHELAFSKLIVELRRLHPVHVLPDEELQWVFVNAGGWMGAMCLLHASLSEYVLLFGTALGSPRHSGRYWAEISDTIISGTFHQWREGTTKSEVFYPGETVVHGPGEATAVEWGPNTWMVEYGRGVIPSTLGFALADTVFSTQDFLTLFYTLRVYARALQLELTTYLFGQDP

[3] = Displacement of [3H]-DTG from sigma 2-type opioid receptor in rat liver membrane in presence of (+)-pentazocine; format: cell membranes; procedure, shortened: as §1
Cavia porcellus = species: Cavia porcellus; experiment: Selectivity ratio of Ki for sigma 1 receptor in guinea pig brain membrane without cerebellum to Ki for EBP in guinea pig liver membrane; format: cell membranes
[4] = Selectivity ratio of Ki for sigma 2 receptor in rat liver membrane to Ki for EBP in guinea pig liver membrane; format: cell membranes
PC-3 [5] = experiment: Cytotoxicity against human PC3 cells assessed as LDH release at 100 uM after 24 hrs relative to untreated control; format: functional
Procedure, shortened: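 PC-3 cells exposed to test compound for 24 h at 37 °C, 5% CO2. LDH release into the medium was measured fluorimetrically (ex 560/em 590 nm) after 10 min with substrate mix at room temperature, then stop solution. Total LDH taken from lysed untreated wells. % cytotoxicity = 100 × (treated medium LDH − background)/(total LDH − background).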

[6] = molecular target: T2, 5-hydroxytryptamine receptor 1A (Rattus norvegicus, UniProt P19327); experiment: Displacement of [3H]8OH-DPAT from 5HT1A receptor in rat hippocampal membrane; format: cell membranes, Hippocampus
T2 sequence (P19327 whole entry): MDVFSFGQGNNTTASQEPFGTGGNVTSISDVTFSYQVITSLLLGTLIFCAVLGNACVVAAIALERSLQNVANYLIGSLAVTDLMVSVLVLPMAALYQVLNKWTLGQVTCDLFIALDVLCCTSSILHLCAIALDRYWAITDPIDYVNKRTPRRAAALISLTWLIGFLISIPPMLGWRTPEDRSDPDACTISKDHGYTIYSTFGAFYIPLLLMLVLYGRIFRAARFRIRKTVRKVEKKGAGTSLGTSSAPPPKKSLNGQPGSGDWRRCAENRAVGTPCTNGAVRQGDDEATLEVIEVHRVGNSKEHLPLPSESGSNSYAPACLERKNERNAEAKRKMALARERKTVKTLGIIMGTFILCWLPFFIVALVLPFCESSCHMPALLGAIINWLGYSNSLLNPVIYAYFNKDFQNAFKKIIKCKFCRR

D(2) dopamine receptor = D(2) dopamine receptor (Rattus norvegicus, UniProt P61169); experiment: Displacement of [3H]spiroperidol from dopamine D2 receptor in rat striatal membrane; format: cell membranes, Striatum
Sequence of D(2) dopamine receptor (P61169 whole entry): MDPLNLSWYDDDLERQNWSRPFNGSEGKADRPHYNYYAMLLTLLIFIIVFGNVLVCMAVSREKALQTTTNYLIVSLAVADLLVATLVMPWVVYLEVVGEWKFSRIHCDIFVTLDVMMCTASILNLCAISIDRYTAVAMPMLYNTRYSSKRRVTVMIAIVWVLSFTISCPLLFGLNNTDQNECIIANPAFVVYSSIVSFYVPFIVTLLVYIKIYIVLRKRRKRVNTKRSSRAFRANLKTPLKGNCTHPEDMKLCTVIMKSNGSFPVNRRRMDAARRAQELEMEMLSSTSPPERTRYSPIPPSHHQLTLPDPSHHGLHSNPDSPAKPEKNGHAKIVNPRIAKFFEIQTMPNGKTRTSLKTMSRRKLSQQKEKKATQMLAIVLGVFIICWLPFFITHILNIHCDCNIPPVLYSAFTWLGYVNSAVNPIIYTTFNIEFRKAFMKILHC

[7] = molecular target: T3, Adrenergic receptor alpha-1 (Rattus norvegicus, UniProt P15823+P23944+P43140); experiment: Displacement of [3H]prazosin from adrenergic alpha1 receptor in rat cortical membrane; format: cell membranes
T3 sequence (P15823 whole entry): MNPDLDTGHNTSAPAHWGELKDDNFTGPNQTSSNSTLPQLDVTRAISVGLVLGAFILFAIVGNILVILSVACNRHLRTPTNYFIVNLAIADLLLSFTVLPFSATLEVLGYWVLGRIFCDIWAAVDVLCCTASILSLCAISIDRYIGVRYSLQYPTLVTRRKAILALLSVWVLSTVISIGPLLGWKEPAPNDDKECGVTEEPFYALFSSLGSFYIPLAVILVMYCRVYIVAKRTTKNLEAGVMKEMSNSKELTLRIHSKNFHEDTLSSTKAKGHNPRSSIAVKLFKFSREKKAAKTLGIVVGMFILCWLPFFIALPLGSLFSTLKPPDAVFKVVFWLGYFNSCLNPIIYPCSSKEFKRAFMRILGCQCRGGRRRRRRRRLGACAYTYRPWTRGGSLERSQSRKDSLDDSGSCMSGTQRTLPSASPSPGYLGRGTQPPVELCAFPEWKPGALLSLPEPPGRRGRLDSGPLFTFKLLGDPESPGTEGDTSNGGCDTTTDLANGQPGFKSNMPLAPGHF
T3 sequence (P23944 whole entry): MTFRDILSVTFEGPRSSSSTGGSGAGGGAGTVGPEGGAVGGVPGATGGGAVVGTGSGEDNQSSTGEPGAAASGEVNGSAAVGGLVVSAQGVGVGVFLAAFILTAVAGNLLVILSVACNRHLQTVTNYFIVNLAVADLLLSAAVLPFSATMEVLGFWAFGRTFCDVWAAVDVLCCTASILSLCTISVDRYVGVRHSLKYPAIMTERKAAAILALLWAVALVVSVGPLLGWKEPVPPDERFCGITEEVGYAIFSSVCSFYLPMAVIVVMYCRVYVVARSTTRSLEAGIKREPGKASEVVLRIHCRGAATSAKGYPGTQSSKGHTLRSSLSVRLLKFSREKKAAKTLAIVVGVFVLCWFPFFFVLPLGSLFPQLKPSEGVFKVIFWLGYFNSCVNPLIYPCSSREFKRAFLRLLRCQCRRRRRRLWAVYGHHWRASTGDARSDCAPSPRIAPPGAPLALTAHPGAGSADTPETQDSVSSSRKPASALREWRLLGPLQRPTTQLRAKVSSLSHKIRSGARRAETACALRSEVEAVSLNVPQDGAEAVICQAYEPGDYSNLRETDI
T3 sequence (P43140 whole entry): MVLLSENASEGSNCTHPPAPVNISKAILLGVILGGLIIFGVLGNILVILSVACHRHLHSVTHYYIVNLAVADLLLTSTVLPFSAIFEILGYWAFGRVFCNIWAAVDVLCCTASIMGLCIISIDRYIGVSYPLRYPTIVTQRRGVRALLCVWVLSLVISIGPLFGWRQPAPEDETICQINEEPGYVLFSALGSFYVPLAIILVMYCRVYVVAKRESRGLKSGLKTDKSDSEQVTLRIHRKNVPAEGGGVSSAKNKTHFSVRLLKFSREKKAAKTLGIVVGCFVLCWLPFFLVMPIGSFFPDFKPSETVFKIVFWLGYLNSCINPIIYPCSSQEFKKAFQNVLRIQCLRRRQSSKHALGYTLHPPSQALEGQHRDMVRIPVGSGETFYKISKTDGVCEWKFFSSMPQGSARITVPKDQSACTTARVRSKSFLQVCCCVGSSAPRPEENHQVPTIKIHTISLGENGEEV

PC-3 [8] = experiment: Antiproliferative activity against human PC3 cells expressing EBP after 48 hrs by MTT assay; format: functional, cell-based
Procedure, shortened: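 MTT read-out at 48 h in PC-3 cells grown in RPMI 1640 with 10% FBS, 2 mM glutamine, penicillin/streptomycin, 37 °C, 5% CO2. 10 000 cells/well seeded day 1, drugs added day 2 over 1–100 µM (150 or 300 µM for some references). Solvent controls included. MTT 0.5 mg/mL for 3 h, formazan dissolved in DMSO, absorbance at 570 and 630 nm.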

| SMILES | Ki [1] | Ki [2] | Ki [3] | Ratio Ki (Cavia porcellus) | Ratio Ki [4] | Activity (PC-3 [5]) | Ki [6] | Ki (D(2) dopamine receptor) | Ki [7] | EC50 (PC-3 [8]) |
| --- | --- | --- | --- | --- | --- | --- | --- | --- | --- | --- |
| Clc1ccccc1[C@H]1CC[C@H](N2CCN(c3ccccn3)CC2)CC1 | 7.21 nM | 190 nM | 29.1 nM | 26 | 4 | <10% | – | – | – | – |
| COc1cccc([C@H]2CC[C@@H](N3CCN(c4cccc5ccccc45)CC3)CC2)c1 | 16.7 nM | 240 nM | – | – | – | <10% | 74 nM | 1310 nM | 5540 nM | – |
| Fc1cccc(F)c1[C@H]1CC[C@H](N2CCN(c3ccccn3)CC2)CC1 | 106 nM | 190 nM | 138 nM | 1.8 | 1.2 | <10% | – | – | – | – |
| Fc1cccc(F)c1[C@H]1CC[C@@H](N2CCN(c3ccccn3)CC2)CC1 | 140 nM | 5170 nM | 440 nM | 37 | 3 | <10% | – | – | – | 37300 nM |
| c1ccc([C@H]2CC[C@H](N3CCN(c4ccccn4)CC3)CC2)cc1 | 16.8 nM | 104 nM | 26.9 nM | 6 | 1.6 | <10% | – | – | – | – |
| COc1cccc(OC)c1[C@H]1CC[C@H](N2CCN(c3ccccn3)CC2)CC1 | 7 nM | 215 nM | 25 nM | 31 | 3.6 | <10% | – | – | – | – |
| Cc1cccc(C)c1C1=CCC(N2CCN(c3ccccn3)CC2)CC1 (racemic) | 46.7 nM | 177 nM | 113 nM | 3.8 | 2.4 | <10% | – | – | – | – |
| COc1cccc([C@H]2CC[C@@H](N3CCN(c4ccccn4)CC3)CC2)c1 | 45.4 nM | 178 nM | 36.1 nM | – | – | <10% | 815 nM | > 850 nM | 783 nM | – |
| COc1cccc(C2=CCC(N3CCN(c4ccccn4)CC3)CC2)c1 (stereo unspecified) | 2640 nM | 220 nM | – | – | – | <10% | – | – | – | – |
| CCCN(CCC)CCc1ccc(OC)c(OCCc2ccccc2)c1 | – | – | 212 nM | – | – | <10% | – | – | – | 47000 nM |
| CC(C)=CCN1CC[C@]2(C)c3cc(O)ccc3C[C@H]1[C@H]2C [(+)-PENTAZOCINE] | > 10 nM | – | 1860 nM | – | – | <10% | – | – | – | 86900 nM |
| COc1cccc(C2=CCC(N3CCN(c4ccccc4)CC3)CC2)c1 (stereo unspecified) | 460 nM | – | – | – | – | <10% | – | – | – | – |
| Cc1cccc(C)c1[C@H]1CC[C@@H](N2CCN(c3ccccn3)CC2)CC1 | 33.1 nM | 6.32 nM | 60.2 nM | 0.2 | 1.8 | <10% | – | – | – | – |
| COc1ccc2c(c1)CCC(CN1CCN(c3ccccn3)CC1)C2 (stereo unspecified) | 32.1 nM | 358 nM | 1250 nM | – | – | <10% | – | – | – | – |
| CC(C(O)c1ccc(O)cc1)N1CCC(Cc2ccccc2)CC1 (racemic) [IFENPRODIL] | 16.4 nM | – | 2.3 nM | – | – | <10% | – | – | – | 25800 nM |
| COc1cccc([C@H]2CC[C@H](N3CCN(c4ccccn4)CC3)CC2)c1 | 16.2 nM | 24.8 nM | 21.9 nM | – | 2 | <10% | – | – | – | 23000 nM |
| COc1cccc([C@H]2CC[C@@H](N3CCN(c4ccccc4)CC3)CC2)c1 | 1710 nM | – | – | – | – | <10% | 183 nM | 2380 nM | 2250 nM | – |
| Cc1ccccc1[C@H]1CC[C@H](N2CCN(c3ccccn3)CC2)CC1 | 9.04 nM | 30.7 nM | 29.6 nM | 3.4 | 3.3 | <10% | – | – | – | – |
| COc1ccc([C@H]2CC[C@H](N3CCN(c4ccccn4)CC3)CC2)cc1 | 71.6 nM | 291 nM | 222 nM | 4 | 3 | <10% | – | – | – | – |
| COc1cccc([C@H]2CC[C@@H](NCCOc3ccccn3)CC2)c1 | 23.5 nM | 7.71 nM | – | – | – | <10% | 373 nM | 783 nM | > 850 nM | – |
| Cc1ccccc1[C@H]1CC[C@@H](N2CCN(c3ccccn3)CC2)CC1 | 5 nM | 1000 nM | 71 nM | 200 | 14 | <10% | – | – | – | 38000 nM |
| Clc1ccccc1[C@H]1CC[C@@H](N2CCN(c3ccccn3)CC2)CC1 | 85.1 nM | 1090 nM | 150 nM | 13 | 1.8 | <10% | – | – | – | – |
| c1ccc([C@H]2CC[C@@H](N3CCN(c4ccccn4)CC3)CC2)cc1 | 49.2 nM | 802 nM | 62 nM | 16 | 1.3 | <10% | – | – | – | – |
| COc1cccc(OC)c1[C@H]1CC[C@@H](N2CCN(c3ccccn3)CC2)CC1 | 4.95 nM | > 6000 nM | 687 nM | > 1210 | 138 | <10% | – | – | – | 12900 nM |
| COc1ccccc1[C@H]1CC[C@H](N2CCN(c3ccccn3)CC2)CC1 | 13.5 nM | 2.86 nM | 30 nM | – | 1.3 | <10% | – | – | – | – |
